These results are taken from ChEMBL document CHEMBL1144298, “Novel 3-aminochromans as potential pharmacological tools for the serotonin 5-HT(7) receptor” (Bioorg Med Chem Lett, 2005).

Bounds are passed on as bounds.

The target in assay [1] is 5-hydroxytryptamine receptor 7 (Rattus norvegicus) (UniProt P32305). As to the kind of experiment: Efficacy at the 5-HT7 receptor by measuring its effect on cAMP production in CHO cells. Format: functional, cell-based. A general note: Changes in cAMP serve as a functional read-out for many G protein-coupled receptors.
5-hydroxytryptamine receptor 7 (Rattus norvegicus), sequence (P32305 whole entry): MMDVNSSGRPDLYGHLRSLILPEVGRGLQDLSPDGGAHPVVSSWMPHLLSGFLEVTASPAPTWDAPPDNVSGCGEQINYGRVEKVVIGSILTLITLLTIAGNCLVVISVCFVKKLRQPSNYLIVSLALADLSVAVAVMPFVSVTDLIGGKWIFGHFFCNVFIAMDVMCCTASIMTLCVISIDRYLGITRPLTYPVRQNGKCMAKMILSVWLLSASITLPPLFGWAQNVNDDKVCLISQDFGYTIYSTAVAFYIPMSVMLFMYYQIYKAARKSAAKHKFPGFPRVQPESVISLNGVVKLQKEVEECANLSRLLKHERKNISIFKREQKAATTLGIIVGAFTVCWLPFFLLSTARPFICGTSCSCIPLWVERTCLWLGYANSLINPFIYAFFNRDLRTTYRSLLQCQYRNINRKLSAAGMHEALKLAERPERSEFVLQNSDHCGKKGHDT
The species entered for a further assay is Rattus norvegicus. Description: Ratio of binding affinity for serotonin 5-HT1A to serotonin 5-HT7.
Assay [2] is described as follows: Binding affinity for rat serotonin 5-HT1A receptor using [3H]8-OH-DPAT as radioligand expressed in CHO cells. It counts as cell-based. In short, it runs like this: (§1)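 In vitro radioligand binding on cloned receptors. For 5-HT7, cloned rat receptor expressed in Sf9 cells was labeled with [3H]5-HT. For 5-HT1A, cloned receptor expressed in CHO cells was labeled with [3H]8-OH-DPAT.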

The target of assay [3] is 5-hydroxytryptamine receptor 7 (Rattus norvegicus, UniProt P32305). Description: Binding affinity for rat serotonin 5-HT7 receptor expressed in Sf9 cells using [3H]5-HT radioligand. In short, it runs like this:
as §1

5-hydroxytryptamine receptor 7, sequence (P32305 whole entry): as above

Turning to `O=S(=O)(c1ccc2cc[nH]c2c1)N1CCC[C@@H]1CCN1CCC(Oc2ccc(Cl)cc2)CC1`, in assay [1] (filed as antagonist), the Efficacy result is “Antagonist”. Moreover, the Ratio in the assay filed under Rattus norvegicus was found to be 282. Besides, the figures for the inhibitory constant (Ki) in assay [2] and in assay [3] were 562 nM and 1.99 nM, respectively.
Take `CCCN(CCC)[C@H]1COc2c(cccc2-c2c(OC)cccc2OC)C1`: the Ratio in the assay listed under Rattus norvegicus was 27. Further, in assay [2], the affinity corresponds to a Ki of 174 nM.
The molecule `COc1cccc(OC)c1-c1cccc2c1OC[C@@H](N(C)C)C2` displayed an Efficacy in assay [1] of 28%. The Ratio in the assay listed under Rattus norvegicus was above 189. For the same molecule, the figures for the Ki in assay [2] and in assay [3] were above 1000 nM and 5.29 nM, respectively.
With `CN(C)[C@@H]1COc2ccc(-c3c(O)cccc3O)cc2C1`, the inhibition constant Ki (commonly the dissociation constant of the complex between target and ligand, obtained from inhibition or displacement) in assay [3] is above 1000 nM.
`Cc1cccc(C)c1-c1ccc2c(c1)C[C@H](N(C)C)CO2` returned an Efficacy in assay [1] of 76%. The Ratio in the assay filed under Rattus norvegicus is 6. Moreover, the figures for the Ki in assay [2] and in assay [3] were 75.1 nM and 13.4 nM, respectively.
With `COc1c(-c2ccc3c(c2)C[C@H](N(C)C)CO3)ccc2ccccc12`, the Ratio in the assay filed under Rattus norvegicus was 8. Further, the Ki in assay [2] came out at 594 nM; in assay [3], 75.9 nM.
For the molecule `CN(C)[C@@H]1COc2ccc(-c3ccccc3)cc2C1`, the inhibitory constant (Ki) in assay [3] was above 1000 nM.
On the same count and under the same terms, the value for `COc1cccc(OC)c1-c1ccc2c(c1)C[C@H](N(C)C)CO2` was 367 nM.
